Measurements taken from paper PMC4725056 (Nature chemistry, 2015).

Legend:
Assay type in all cases: cell-based, human
[1] = tested on: p-AMPK and p-ACC1 in H1299 cells; test: AMPK and ACC1 phosphorylation; settings: together with DC_AC50 (10 μM), 12 hours
[2] = tested on: lung cancer H1299 cells; test: Cell proliferation; settings: DC_AC50 (10 μM)
[3] = tested on: H1299 cells; test: Measurement of ROS production; settings: pretreated with 1 mM or 3 mM NAC for one hour, followed by 5 μM DC_AC50 for 12 hours
[4] = tested on: H1299 cells; test: Total cellular copper content by inductively coupled plasma mass spectrometry; settings: copper chelator control
Procedure, shortened: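 Total cellular copper in H1299 cells measured by inductively coupled plasma mass spectrometry after test-compound treatment; tetrathiomolybdate served as the copper-chelator control.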

[5] = tested on: H1299 cells; test: Lipid biosynthesis; settings: 10 μM compound C together with DC_AC50

Row | SMILES | rescue of DC_AC50-induced AMPK and ACC1 phosphorylation [1] | rescue of cell-proliferation inhibition by DC_AC50 [2] | rescue of DC_AC50-induced ROS increase [3] | decrease of the total cellular copper content [4] | rescue of lipid biosynthesis reduced by DC_AC50 [5]
1 | CC(=O)N[C@@H](CS)C(=O)O [NAC, N-acetyl-L-cysteine] | failed to rescue | partially rescued | rescued almost completely |  | 
2 | [SH-].[SH-].[S]=[Mo]=[S] [TM, tetrathiomolybdate] |  |  |  | ~40% | 
3 | c1cc(-c2cnn3cc(-c4ccc(OCCN5CCCCC5)cc4)cnc23)ccn1 [compound C] | almost completely reversed | partially rescued |  |  | recovered
